The text below walks through data of ChEMBL document CHEMBL5390271, “Targeting Glial Cells by Organic Anion-Transporting Polypeptide 1C1 (OATP1C1)-Utilizing l-Thyroxine-Derived Prodrugs” (J Med Chem, 2023).

The nature of series [1]: Prodrug conversion in human U-87 MG cells expressing OATPIC1 assessed as OATPIC1 mediated drug release at 100 uM incubated for 30 mins by HPLC analysis. Type of series: ADME, cell-based. To be noted: u-87mg atcc, 0.5 h. In outline:
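U-87MG cells incubated with prodrug at 100 μM for 30 min at 37 °C in HBSS. Released parent drug in cell lysate measured by HPLC and normalized to protein, alongside uptake of the parent drug itself; n = 3–6.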

Series [2] can be described thus: Drug uptake in mouse Astrocyte cells expressing OATPIC4/5/6 assessed as Vmax at 200 uM incubated for 30 mins by Michaelis-Menten analysis. It is filed as ADME, cell-based. To be noted: 0.5 h. In a few lines: (§1)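 Primary astrocytes from neonatal (P0–2) C57BL/6JOlaHsd pups, microglia removed at day 7, seeded at 10^4 cells/well 3 days before assay. Substrate added at 5–400 μM in HBSS pH 7.4 for 30 min at 37 °C. [3H]-estrone-3-sulfate measured by liquid scintillation and prodrugs by HPLC; normalized to protein. Km/Vmax fitted by Michaelis–Menten.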

A short description of series [3]: Chemical stability in Tris-HCI buffer at pH 7.4 at 100 uM and measured after 24 hrs by HPLC analysis. It is filed as physicochemical. The note with it: pH 7.4, 24 h. In a few lines: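 Prodrug (100 μM initial, from 10 mM DMSO stock; 2% DMSO) incubated at 37 °C in 50 mM Tris–HCl pH 7.4 for 24 h. Samples taken at intervals, quenched 1:1 with ACN, analysed by HPLC-UV (230–240 nm). Pseudo-first-order t1/2 taken from the slope of log remaining prodrug vs time.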

Series [4] can be described thus: Drug uptake in mouse Astrocyte cells expressing OATPIC4/5/6 at 100 uM incubated for 30 mins in presence of naringin by liquid scintillation counter analysis. To be noted: 0.5 h. Type of series: ADME, cell-based. In a few lines: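 Astrocytes preincubated 10 min with naringin (100 μM), then incubated with substrate (100 μM) plus naringin in HBSS pH 7.4 for 30 min at 37 °C. Uptake normalized to protein and expressed relative to control; one-way ANOVA with Dunnett's test.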

Series [5] is described as follows: Drug uptake in human U-87 MG cells expressing OATPIC1 at 100 uM incubated for 30 mins in presence of diclofenac by HPLC analysis. Type of series: ADME, cell-based. To be noted: u-87mg atcc, 0.5 h. In outline: (§2)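 U-87MG cells preincubated 10 min with diclofenac or flufenamic acid (100 μM), then co-incubated with the compound (100 μM) plus inhibitor in HBSS pH 7.4 for 30 min at 37 °C. Uptake quantified by HPLC, normalized to protein and expressed as % of control. One-way ANOVA with Dunnett's test; n = 3.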

The nature of series [6]: Prodrug conversion in JAXC57BL/6 mouse brain assessed as total amount of prodrug and ketoprofen level at 25 micromol/kg,ip and measured after 30 mins by LC-MS/MS analysis. It is filed as ADME, tissue-based. The note with it: in vivo, 0.5 h, dose 25 µmol/kg. In a few lines:
(§3)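 Male C57BL/6J mice, seven weeks old, given an ip bolus of 25 μmol/kg. Formulation 2.5 mM in saline with 30% Macrogol 15-hydroxystearate and 3% DMSO. Pentobarbital anaesthesia, then transcardial perfusion with ice-cold saline for 1 min. Whole brain (minus cerebellum and pons) taken at 30 min, homogenized in Tris pH 7.4, ACN-precipitated with labetalol internal standard, and quantified by LC–MS/MS in nmol/g.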

Series [7] can be described thus: Drug uptake in human U-87 MG cells expressing OATPIC1 at 100 uM incubated for 30 mins in presence of flufenamic acid by HPLC analysis. Type of series: ADME, cell-based. The note with it: u-87mg atcc, 0.5 h. In outline: as §2
Series [8] is described as follows: Drug uptake in human U-87 MG cells expressing OATPIC1 at 100 uM incubated for 30 mins in absence of Na+ ions by HPLC analysis. Type of series: ADME, cell-based. The note with it: u-87mg atcc, 0.5 h. In a few lines: (§4)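 U-87MG cells incubated with T4 for 30 min at 37 °C in HBSS buffered with HEPES (pH 7.4, 8.5) or MES (pH 4.5–6.5). For Na+-free conditions, choline chloride replaced NaCl at pH 7.4. Lysates analysed by HPLC and normalized to protein; mean ± SD, n = 3 biological replicates.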

The nature of series [9]: Drug uptake in human U-87 MG cells expressing OATPIC1 at 5 to 400 uM incubated for 30 mins by HPLC analysis. It is filed as ADME, cell-based. The note with it: u-87mg atcc, 0.5 h, dose 5-400 µM. In a few lines: (§5)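 U-87MG cells seeded at 1 × 10^5/well and used 1 day later. After 10 min preincubation in HBSS pH 7.4 at 37 °C, compounds added at 5–400 μM for 30 min at 37 °C. Cells washed with ice-cold HBSS, lysed in 0.1 M NaOH, acidic-ACN precipitated, analysed by HPLC against a spiked lysate standard curve, and normalized to Bradford protein. Km/Vmax fitted by Michaelis–Menten; n = 3 biological replicates.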

A short description of series [10]: Drug uptake in human U-87 MG cells expressing OATPIC1 at pH 4.5 to 8.5 at 100 uM incubated for 30 mins by HPLC analysis. Type of series: ADME, cell-based. The note with it: u-87mg atcc, pH 4.5, 0.5 h. In a few lines:
as §4

Series [11] can be described thus: Drug uptake in human U-87 MG cells expressing OATPIC1 at 100 uM incubated for 30 mins in presence of Na+ ions by HPLC analysis. It is filed as ADME, cell-based. To be noted: u-87mg atcc, 0.5 h. In a few lines: as §4
The nature of series [12]: Drug uptake in human U-87 MG cells expressing OATPIC1 assessed as Vmax at 200 uM incubated for 30 mins by Michaelis-Menten analysis. Type of series: ADME, cell-based. The note with it: u-87mg atcc, 0.5 h. In outline: as §5
Series [13] is described as follows: Drug uptake in mouse Astrocyte cells expressing OATPIC4/5/6 at 100 uM incubated for 30 mins in presence of Na+ ions by liquid scintillation counter analysis. To be noted: 0.5 h. It is filed as ADME, cell-based. In outline: (§6)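 Mouse primary astrocytes incubated with [3H]-estrone-3-sulfate for 30 min at 37 °C in HBSS at pH 4.5–8.5 (MES or HEPES buffer). At pH 7.4, uptake was also run with choline chloride in place of Na+. Read by liquid scintillation counting and normalized to protein; n = 3 biological replicates.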

A short description of series [14]: Drug uptake in mouse Astrocyte cells expressing OATPIC4/5/6 at 5 to 400 uM incubated for 30 mins by liquid scintillation counter analysis. To be noted: 0.5 h, dose 5-400 µM. Type of series: ADME, cell-based. In a few lines:
as §1

The nature of series [15]: Drug uptake in mouse Astrocyte cells expressing OATPIC4/5/6 at 100 uM incubated for 30 mins in absence of Na+ ions by liquid scintillation counter analysis. It is filed as ADME, cell-based. The note with it: 0.5 h. In outline: as §6
The nature of series [16]: Drug uptake in mouse Astrocyte cells expressing OATPIC4/5/6 at pH 4.5 to 8.5 at 100 uM incubated for 30 mins by liquid scintillation counter analysis. Type of series: ADME, cell-based. The note with it: pH 4.5, 0.5 h. In outline: as §6
Series [17] is described as follows: Drug uptake in JAXC57BL/6 mouse brain at 25 micromol/kg,ip and measured after 30 mins by LC-MS/MS analysis. To be noted: in vivo, 0.5 h, dose 25 µmol/kg. It is filed as ADME, tissue-based. In outline:
as §3

Each structure is given as a SMILES string.

Usually Vmax stands for the top rate of the reaction or transport when substrate is in excess. As for `CC(C(=O)Oc1c(I)cc(Oc2c(I)cc(C[C@H](N)C(=O)O)cc2I)cc1I)c1cccc(C(=O)c2ccccc2)c1` (stereo not given in full), in series [1], the Drug metabolism result is “Metabolite_Detected”. Besides, in [2], the maximum rate (Vmax) is 5.5 nmol/min/mg. For the same compound, the Stability entry in [3] is “Stable”. The Drug uptake result in series [4] is listed as “Not Active”; in series [5], “Not Active”; in series [6], 0.78 nmol/g; in series [7], “Not Active”.
As for `N[C@@H](Cc1cc(I)c(Oc2cc(I)c(O)c(I)c2)c(I)c1)C(=O)O` [LEVOTHYROXINE], the Drug uptake result is “Active” in series [8]; “Active” in [9]; “Not Active” in [5]; “Active” in [10]; “Active” in series [11]; “Not Active” in series [7].
On to `N[C@@H](Cc1cc(I)c(OC(=O)c2ccccc2O)c(I)c1)C(=O)O`, for which the Drug metabolism entry in [1] is on record as “Metabolite_Detected”. Besides, the Stability result in series [3] is listed as “Stable”. Moreover, the results for the Drug uptake result in [4], in [5] and in [7] were “Not Active”, “Active” and “Active”, respectively.
As to `CC(C(=O)Oc1c(I)cc(C[C@H](N)C(=O)O)cc1I)c1cccc(C(=O)c2ccccc2)c1` (stereo not given in full), in series [1], the Drug metabolism result is recorded as “Metabolite_Detected”. Moreover, in series [3], the Stability result is given as “Stable”. The Drug uptake result is recorded as “Not Active” in [4], “Active” in [5] and “Active” in [7]. In addition, the maximum rate (Vmax) in [12] stood at 1.27 nmol/min/mg.
As to `COc1ccc2cc([C@H](C)C(=O)Oc3c(I)cc(C[C@H](N)C(=O)O)cc3I)ccc2c1`, the Drug metabolism result in series [1] is reported as “Metabolite_Detected”. Further, the Stability entry in series [3] is “Stable”. For the same compound, the Drug uptake result in series [4], in series [5] and in series [7] was “Active” throughout.
For the compound `C[C@]12CC[C@@H]3c4ccc(OS(=O)(=O)O)cc4CC[C@H]3[C@@H]1CCC2=O` [ESTRONE SULFURIC ACID], the Drug uptake entry is reported as “Active” in [13]; “Active” in series [14]; “Not Active” in series [4]; “Active” in series [15]; “Active” in [16].
As to `CC(C(=O)Oc1c(I)cc(Oc2c(I)cc(C[C@H](N)C(=O)O)cc2I)cc1I)c1ccc(-c2ccccc2)c(F)c1` (stereo not given in full), the Drug metabolism result in [1] is recorded as “Metabolite_Detected”. Also, the Stability result in series [3] is “Stable”. For the same compound, the Drug uptake result in [4], in series [5] and in series [7] was “Not Active” in each case.
For the compound `N[C@@H](Cc1cc(I)c(Oc2cc(I)c(OC(=O)c3ccccc3O)c(I)c2)c(I)c1)C(=O)O`, the Drug metabolism entry in series [1] is listed as “Metabolite_Detected”. For the same compound, the Stability result in series [3] is listed as “Stable”. For the same compound, the Drug uptake result in series [4] was “Not Active”; in series [5], “Active”; in series [7], “Active”.
Turning to `CC(C(=O)Oc1c(I)cc(C[C@H](N)C(=O)O)cc1I)c1ccc(-c2ccccc2)c(F)c1` (stereo not given in full), in series [1], the Drug metabolism result was “Metabolite_Detected”. Besides, in series [3], the Stability entry was “Stable”. Moreover, the Drug uptake result in series [4], in series [5] and in [7] was “Not Active” in each case.
In the case of `COc1ccc2cc([C@H](C)C(=O)Oc3c(I)cc(Oc4c(I)cc(C[C@H](N)C(=O)O)cc4I)cc3I)ccc2c1`, the Drug metabolism result in series [1] is “Metabolite_Detected”. Moreover, in [3], the Stability entry was “Stable”. In addition, the figures for the Drug uptake result in series [4], in series [5] and in [7] were “Active”, “Not Active” and “Active”, respectively.
In turn, `CC(C(=O)O)c1cccc(C(=O)c2ccccc2)c1` (racemic) [KETOPROFEN] registered a Drug uptake in series [17] of 0.22 nmol/g.
